Screening results (PubChem BioAssay)
Runt-CBFb FRET: Runt domain-CBFb interaction inhibition. Q01196+Q13951. Cerulean-Runt/Venus-CBFb FRET ratio 530/480, 1 h. inhibition, % at 20 µM. 0.46% of 220,000 active;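 active = inhibition over about 50% at 20 µM in the single-dose screen, limit read from the data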;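 also: 0% = DMSO wells and 100% = excess unlabeled CBFb competitor control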
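Measured by: fluorescence energy transfer, 422 nm excitation, 530/480 nm emission; test system: Cerulean-tagged RUNX1 Runt domain (FRET donor) fusion protein; buffer or medium: Tris pH 7.5 buffer with BSA; compound: one dose, 20 µM compound, 1% DMSO; times: two 1 h room-temperature incubations shielded from light; benchmarks: unlabeled CBFb 5 µM, positive control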
Runt-SMMHC FRET: blocks binding of human RUNX1 Runt domain to CBFb-SMMHC; Q01196+Q13951; inhibition, % at 20 µM; 0.74% of 220,000 active; Cerulean-Runt/Venus-CBFb-SMMHC FRET ratio 530/480, 1 h;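 active = mean inhibition across duplicate retests at 20 µM reaching about 50%, limit read from the data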;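 also: 0% = DMSO wells and 100% = wells with excess untagged CBFb-SMMHC; inhibitors lower the FRET ratio by blocking Runt binding to CBFb-SMMHC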
Calpain2 inh: calpain II (pig) inhibition; purified calpain II, fluorogenic peptide substrate, 30 min; inhibition, % at 16 µM; 0.37% of 220,000 active;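 active = inhibition above about 50%, limit read from the data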
FAS TE block: blocks the thioesterase domain of human fatty acid synthase; AID 602261; 0.67% of 360,000 active; inhibition, % at 15 µM; recombinant FAS-TE, OMFH fluorogenic substrate, fluorescence endpoint;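 active = compounds whose normalised, plate-corrected inhibition of enzyme fluorescence in the single-dose primary screen is 50% or more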;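 also: 0% = DMSO with enzyme and 100% = substrate without enzyme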
RanGTP-Impb inh: inhibitors of RanGTP-importin-beta interaction, primary screen, biochemical, FRET, CFP-Ran, YFP-importin-beta, homogeneous; inhibition, % (test concentration not listed); AID 2216; 1.1% of 300,000 active; cell-free CFP-Ran/YFP-importin-beta FRET ratio;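 active = more than half of the replicate wells show a fall in the fluorescence ratio signal beyond about 16%, limit read from the data, passing the limit was not always enough; inconclusive = exactly half of the replicate wells pass the set limit; inactive = fewer than half of replicates pass the limit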;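 also: 0% = DMSO wells and 100% = Ran loaded with GDP instead of GTP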
Runt-CBFb TRFRET: Runt-CBFb binding inhibition; shares compounds with Runt-CBFb FRET; TR-FRET RUNX1 Runt domain-CBFb binding; inhibition, % at 20 µM; 20% of 480 active; in the data active = inhibition above about 40%
YIC counter: counter-screen YIC FRET for RanGTP-importin-beta inhibitors; shares compounds with RanGTP-Impb inh; Purified YIC probe, intramolecular FRET ratio YFP/CFP; IC50, µM; 40% of 1,000 active; AID 435026;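 active = fitted half-maximal inhibitory concentration no more than tenfold above the top dose tested; inconclusive = flat fit with 30 to 70% activity, or poor fit; inactive = half-maximal concentration beyond tenfold above the top dose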
FAS-TE inh conf: FAS thioesterase (human) inhibition, confirmation; shares compounds with FAS TE block; recombinant FAS-TE, OMFH fluorogenic substrate, fluorescence; inhibition, % at 15 µM; 45% of 2,300 active; AID 624325;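 active = compounds inhibiting the enzyme by at least 50% at 15 µM in any one of the replicates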;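 also: 0% = enzyme with DMSO only and 100% = wells lacking enzyme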
Starred values were filed as active, the others as inactive; i = inactive; ? = inconclusive; · = not tested or not shown. Rows were chosen to be rich in hits. Some 2.1% of all compounds tested hit in one or more screens of this group.

SMILES | Runt-CBFb FRET | Runt-SMMHC FRET | Calpain2 inh | FAS TE block | RanGTP-Impb inh | YIC counter | others
O=C(CN1C(=O)CSc2ccccc21)N/N=C/c1ccco1 | 0 | 0 | -26 | -3 | 9 | ·
N#Cc1cc(Oc2ccc(Cl)cc2)c(N2CCOCC2)cc1C#N | · | · | -9 | 67* | -4 | · | FAS-TE inh conf=30*
CCCn1c(N)c(N(CCOC)C(=O)c2cc(C)cc(C)c2)c(=O)[nH]c1=O | · | · | · | 0 | ? | ·
O=C(O)Cn1cc(/C=C2\SC(=O)N(c3ccccc3)C2=O)c2ccccc21 | 14 | 29 | -21 | 0 | 24* | 39*
Cc1cc(C)c(C2=CC(c3ccccc3)n3ncnc3N2)cc1C (stereo unspecified) | · | · | · | · | 18* | 30*
O=C(COC(=O)c1cc(S(=O)(=O)N2CCOCC2)ccc1F)Nc1cc([N+](=O)[O-])ccc1F | · | · | · | 7 | · | ·
O=C(NC(=S)Nc1ccccc1N1CCCC1)c1ccc(-c2cccc([N+](=O)[O-])c2)o1 | 7 | -3 | -41 | 22 | -4 | ·
CCOc1ccc(C(C)=O)cc1COC(=O)c1cc([N+](=O)[O-])ccc1N1CCOCC1 | · | · | · | 38 | 9 | ·
CNc1nc(N)c(C(=O)C23CC4CC(CC(C4)C2)C3)s1 | 0 | -5 | 4 | 2 | 2 | ·
Cc1cc(C(=O)NC(C)CCc2ccccc2)ccc1[N+](=O)[O-] (stereo unspecified) | · | · | · | 52* | -2 | · | FAS-TE inh conf=23
CCOC(=O)C(=O)Nc1cccc(C(=O)OCC)c1 | 0 | 1 | -17 | -9 | -1 | ·
COc1ccc(NS(=O)(=O)c2cc(NC(=O)c3cccs3)ccc2N2CCOCC2)cc1 | 0 | -4 | -81 | 18 | 16* | >50
CCN(CC)CCNC(=O)c1cc(-c2ccc(Br)s2)nc2ccccc12 | · | · | · | -2 | 1 | ·
CC1(C)C([N+](=O)[O-])C(c2ccc(Cl)cc2)NC(c2ccc(Cl)cc2)C1[N+](=O)[O-] (stereo unspecified) | 1 | 6 | -21 | 66* | -2 | · | FAS-TE inh conf=37
O=C(Nc1ccccc1)C1=C(c2ccccc2)S(=O)(=O)CCS1(=O)=O | 52* | 44 | -25 | 80* | -1 | · | Runt-CBFb TRFRET=23;FAS-TE inh conf=37
COc1ccccc1N/C=C/C(=C(C#N)C#N)N(C)C | -1 | -2 | 22 | 0 | 2 | ·
CC1CC1c1ccc(/C=C(\C#N)C(=O)Nc2ccc(Cl)cc2)o1 (stereo unspecified) | 0 | 2 | 3 | 29 | 16* | >50
Cc1cc2oc3cc(NCCC4CCCN4C)ccc3c(=O)c2cc1C (stereo unspecified) | · | · | · | -1 | 31* | 8.9*
Cc1ccc(OCC(=O)N/N=C/c2cn(C)c3ccccc23)cc1 | -2 | -10 | -11 | -5 | -1 | ·
O=S(=O)(Nc1cccc(-c2ccc(N3CCCCCC3)nn2)c1)c1ccccc1Cl | · | · | · | 50* | 1 | · | FAS-TE inh conf=11
CCCCn1c(N)c(N(CC(C)C)C(=O)c2c(CC)noc2C)c(=O)[nH]c1=O | · | · | · | -8 | 1 | ·
CCNc1nc(NC(C)C)nc(N(C)C#N)n1 | -1 | 0 | -21 | -10 | 1 | ·
CCOC(=O)c1c(NC(=O)Nc2ccc(F)cc2)sc2c1CCN(C)C2 | 16 | 15 | -31 | -18 | 20* | >50
CCC1(c2ccccc2)NC(=O)N(CC(=O)Nc2ccccc2C(=O)NC2CC2)C1=O (stereo unspecified) | · | · | · | -4 | 0 | ·
CCOC(=O)c1c(NC(=O)C2CCCCC2)sc2c1CCN(C(C)C)C2 | · | · | · | 1 | 40* | >50
SMILES | Runt-CBFb FRET | Runt-SMMHC FRET | Calpain2 inh | FAS TE block | RanGTP-Impb inh | YIC counter | others
Cc1cccc(C)c1OCC(=O)OC/C(O)=C(\C#N)c1nc2ccccc2[nH]1 | 3 | 1 | 5 | -15 | 26* | >50
CC(=O)N(/N=C1\Sc2ccccc2C1=O)c1ccccc1C | · | -9 | · | -10 | 24* | 40*
CN(C)S(=O)(=O)c1ccc(N2CCCC2)c(C(=O)NC(c2ccccc2)c2ccccc2)c1 | -2 | -5 | -9 | 31 | 19* | >50
OCCN1CCN(c2nc(-c3ccccc3)c3cc(Cl)ccc3n2)CC1 | · | 52* | -310 | 4 | 18* | 24*
CCOC(=O)c1cc2c(=O)n3ccccc3nc2n(CC2CCCO2)c1=NC(=O)/C=C/c1ccccc1 (stereo unspecified) | 81* | 86* | -455 | 80* | -4 | · | Runt-CBFb TRFRET=33;FAS-TE inh conf=83*
Cc1cc2c(c(=O)n1Cc1cccnc1)C(Cc1ccccc1)C(C#N)=C(N)O2 (stereo unspecified) | 58* | 86* | -29 | 53* | 36* | · | Runt-CBFb TRFRET=-21;FAS-TE inh conf=32
CCc1ccc(-c2nc(CSCC(=O)N3CCN(c4ccccn4)CC3)c(C)o2)cc1 | -3 | -2 | 4 | 8 | 18* | >50
CCOc1ccc(NC(=O)COC(=O)c2cc([N+](=O)[O-])ccc2N2CCOCC2)cc1 | · | · | · | 61* | 3 | · | FAS-TE inh conf=39
COC(=O)COc1ccc2c(c1)O/C(=C\c1ccco1)C2=O | · | · | · | 4 | 18* | 29*
N=c1c(S(=O)(=O)c2ccc(Cl)cc2)cc2c(=O)n3ccccc3nc2n1Cc1cccnc1 | · | · | · | 11 | 33* | ?
Cc1nc(N2CCN(S(=O)(=O)c3cccc4nonc34)CC2)c2c3c(sc2n1)CCCC3 | -2 | -2 | -47 | 54* | 1 | · | FAS-TE inh conf=7
CC(OC(=O)CCN1C(=O)C2CC=CCC2C1=O)C(=O)Nc1ccc(F)cc1 (stereo unspecified) | · | · | · | -2 | · | ·
O=C(NCc1ccc(Cl)cc1)N1CCN(Cc2ccccc2)CC1 | · | · | · | 9 | -1 | ·
O=C1OCCN1C(=O)[C@H]1[C@H](c2ccc(Cl)cc2)C(c2ccc(F)cc2)=NN1c1ccccc1 | · | · | · | 74* | · | · | FAS-TE inh conf=32
CCCCN(C(=O)COC(=O)C1(c2ccccc2)CC1)c1c(N)n(CCC)c(=O)[nH]c1=O | · | · | · | -4 | · | ·
CC(C)CCNC(=O)CNC(=S)N(Cc1ccccc1)Cc1cccnc1 | -2 | 0 | 10 | -3 | 6 | ·
O=c1[nH]c2cc(Br)cnc2nc1/C=C(\O)c1ccc(F)cc1 | 21 | -19 | -15 | -3 | 18* | >50
CC(C)OCCCn1c(=N)c(S(=O)(=O)c2ccccc2)cc2c(=O)n3ccccc3nc21 | · | · | · | 11 | -3 | ·
COc1ccc(C(=O)O)cc1S(=O)(=O)NCCN(C)C | 1 | -4 | -6 | -9 | -1 | ·
CC(NS(=O)(=O)c1ccc2ccccc2c1)c1ccccn1 (stereo unspecified) | · | · | · | -6 | · | ·
C#CCNC(=O)C1=C[C@@H](c2ccc(Br)cc2)C[C@@H](OCCCCO)O1 | -2 | -9 | -14 | 5 | -1 | ·
O=C(Oc1ccccc1C(=O)Nc1ccccc1)c1ccc(Br)c([N+](=O)[O-])c1 | 0 | 2 | 18 | 78* | 4 | · | FAS-TE inh conf=76*
Cc1cc(NC(=O)c2ccco2)ncc1NC(=O)CCc1ccccc1 | 2 | 3 | -1 | -7 | -4 | ·
CCCC(=O)NC1=C(Cl)C(=O)c2ccccc2C1=O | · | · | · | 53* | · | · | FAS-TE inh conf=56*
C[C@@H]1CN([C@@H](C)CO)C(=O)c2cc(NS(C)(=O)=O)ccc2O[C@@H](C)CCCCO[C@H]1CN(C)C(=O)Cc1ccccc1 | · | · | · | · | · | >50
